The full list was thinned out, with hits kept by preference.
T cruzi inh – T. cruzi replication inhibition | T. cruzi beta-gal in NIH3T3, luminescence, 90 h | inhibition, % (test concentration not listed) | 300,000 tested, 1.4% active;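 active = mean inhibition across valid replicates above about 55%, limit read from the data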;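 also: signal also drops with host cell toxicity which is not excluded here; 0% = plate median of DMSO wells and 100% = zero luminescence signal; higher percent means less beta-gal luminescence so fewer parasites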
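System: mouse NIH/3T3 fibroblasts infected with β-gal-expressing T. cruzi Tulahuen C4 / Input: NIH/3T3 cells, 5,000 per well / Buffer or medium: Low-serum DMEM with 2% FBS / Probe or stimulus: 5000 reporter trypomastigotes per well / Schedule: ≥90 h infection period, 3 h prior cell attachment / Measured by: GalScreen luminescence, 60 min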
MPTP block – permeability transition pore inhibition; AID 602449; isolated mouse mitochondria, Ca2+ swelling absorbance, 30 min; 360,000 tested, 1.4% active; inhibition, % at 10 µM;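 active = inhibition of 50% or more, scaled per plate between neutral and stimulator controls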;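 also: 0% = DMSO wells given calcium and 100% = 1 mM EGTA wells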
Hep lipid drop – hepatic lipid droplet formation modulation; AID 1656; AML12 mouse hepatocytes, oleate lipid droplets, BODIPY imaging; inhibition, % at 6.5 µM; 240,000 tested, 0.4% active;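 active = lipid droplet intensity inhibited by at least 50%, with more than 500 cells counted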
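Assay system: AML12 mouse liver cells | Compound: 6.5 µM single-point dosing | Schedule: Overnight exposure | Technique: Fluorescence imaging, 20x objective, two fields per well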
Lmaj promast – reduces viability of Leishmania major promastigotes; 200,000 tested, 9% active; resazurin fluorescence viability; inhibition, % at 10 µM; in the data active = inhibition above about 50%;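 also: promastigotes grown with compound for 44 hours at 28 °C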
DTT redox prof – compounds producing H2O2 with reducing agent – biochemical, NIH compound library profiling, artefact control for MLSCN library redox annotation, primary screen; activation, % at 10 µM; AID 878; DTT-dependent redox cycling H2O2, phenol red/HRP absorbance; 100% = 100 µM peroxide control, 0% = buffer; 200,000 tested, 0.03% active;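 active = activation of at least 50% relative to the plate's high and low controls in the primary single-dose screen; inactive = activation below 50%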;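 also: compound incubated with DTT at 0.8 mM final as the reducing agent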
An asterisk follows results filed as active; x = no result given.

SMILES | T cruzi inh | MPTP block | Hep lipid drop | Lmaj promast | DTT redox prof
O=C(Nc1ccccc1)N1CC=C(c2ccccc2)CC1 | 36 | x | 6 | 81* | 1
O=C(CSc1ncc(-c2ccccc2)n1C1CCCC1)N1CCc2ccccc21 | 64* | 8 | x | 50* | 0
N#CCCN(CCCN1CCOCC1)CN1C(=O)c2ccccc2C1=O | x | -2 | x | x | x
CC(=O)N1CCN(C(=O)CCc2nc3ccccc3c(=O)[nH]2)CC1 | -18 | -8 | -1 | -1 | 0
COc1ccccc1N(Cc1ccccc1)S(=O)(=O)c1cccc(C(=O)Nc2ccc(C(C)=O)cc2)c1 | 32 | 3 | -4 | 75* | 0
CCOc1ccccc1NC(=S)NCC1CCCO1 (stereo unspecified) | -13 | 0 | 0 | 51* | 0
CCc1cccc(OCC(=O)Nc2ccc(C)c(S(=O)(=O)N3CCCCCC3)c2)c1 | 21 | 0 | x | x | x
CCN(CC)CCN1C(=O)C(=O)/C(=C(/O)c2ccc(OC)cc2)C1c1ccco1 (stereo unspecified) | -6 | -3 | x | 1 | 2
CCc1ccc(N2CCN(C(=O)N3CCOCC3)CC2)cc1 | -6 | 1 | 1 | 7 | 0
O=C(Cc1ccccc1)Nc1ccccc1C(=O)Nc1ccccc1 | 1 | 11 | 12 | 65* | 0
Cc1ccc(CN2CCN(Cc3nc4c(s3)CCCC4)CC2CCO)cc1 (stereo unspecified) | 56* | 1 | 0 | 30 | -1
O=C(C1CCN(CC2CC=CCC2)CC1)N(CCc1ccccc1)Cc1ccccc1 (stereo unspecified) | 9 | 1 | 0 | 27 | 1
Cc1ccc(S(=O)(=O)C2(C(=O)N3CCN(C4CCCCC4)CC3)CC2)cc1 | -5 | 0 | 7 | 76* | 2
O=C(NC1CCCCC1)C(c1ccc(F)cc1)N(CCc1ccccc1)C(=O)CN1C(=O)c2ccccc2S1(=O)=O (stereo unspecified) | -3 | -4 | -24 | 50* | 0
CCOC(=O)N1CCN(C(=O)c2ccc(SC)cc2OC)CC1 | -3 | -2 | 5 | -8 | 0
N#C/C(=C\c1cccc([N+](=O)[O-])c1)c1nnc2n1CCCCC2 | 0 | 1 | -9 | 61* | 0
COC(=O)c1ccccc1NC(=O)COC(=O)CO/N=C(\C)c1ccc2c(c1)OCO2 | -16 | -1 | 0 | x | x
COc1ccc(/C=C(\NC(=O)c2ccc(C)cc2)C(=O)Nc2c(C)n(C)n(-c3ccccc3)c2=O)cc1 | -22 | 0 | 6 | -5 | 0
COCC(C)n1c(SCC(=O)N2CCCCC2)nc2ccccc2c1=O (stereo unspecified) | 6 | 0 | x | -2 | 1
CCOc1ccccc1Nc1nc2ccccc2n1C(C)C | 16 | 0 | 6 | 83* | 0
CC(C)Oc1ccc(/C(O)=C2/C(=O)C(=O)N(CCN(C)C)C2c2ccco2)cc1 (stereo unspecified) | 1 | -1 | 2 | 89* | 0
COc1cccc(C(Nc2ccccn2)c2c(NC(=O)c3ccco3)sc(C)c2C)c1 (stereo unspecified) | 59* | 0 | 17 | 27 | 0
CCN(CC)S(=O)(=O)c1ccc(N/N=C/c2ccc(O)cc2O)nc1 | 26 | 2 | 5 | 98* | 0
Cc1ccc(C2(c3noc(CN(C)CC4CCCCO4)n3)CCCC2)cc1 (stereo unspecified) | 0 | -1 | 12 | -7 | 0
COc1ccc(N2CCN(C(=O)CC(NC(N)=O)c3cccc(Oc4ccccc4)c3)CC2)cc1 (stereo unspecified) | 3 | 0 | 24 | 100* | -1
SMILES | T cruzi inh | MPTP block | Hep lipid drop | Lmaj promast | DTT redox prof
CCN(C(=O)c1cc2c(=O)[nH]c3ccc(C)cc3c2s1)c1cccc(C)c1 | 56* | 0 | 2 | x | x
O=C(NCc1cccnc1)c1csc([C@@H]2O[C@H](CO)[C@H](O)[C@H](O)[C@H]2O)n1 | x | 0 | x | x | x
Cc1ccc(C(=O)NCc2ccco2)cc1[N+](=O)[O-] | 7 | -1 | 4 | 11 | -7
O=C1NC(c2ccccc2)=C(c2ccc3ccccc3n2)C(c2ccccc2)N1 (stereo unspecified) | 10 | 2 | -3 | 85* | 0
O=C(Nc1ncc(Cc2cccc(C(F)(F)F)c2)s1)c1ccc(-c2cccc([N+](=O)[O-])c2)o1 | 62* | 2 | 14 | 91* | 0
CC(=O)Nc1nc(-c2cc([N+](=O)[O-])cs2)cs1 | x | 2 | -10 | 75* | 3
COc1cc(C2=NC(CO)(CO)CO2)cc(OC)c1OC | -10 | 1 | -4 | -2 | -1
COc1ccc(C2CC(=O)C3=C(C2)Nc2ncnn2C3c2ccccc2C)c(OC)c1 (stereo unspecified) | 61* | 2 | x | 100* | 0
O=C(Nc1ccc(C(=O)N2CCCC2)cc1)Nc1ccc(Cl)cc1Cl | -9 | -3 | -36 | -10 | 0
COc1ccc(N2CCc3c(C)nc4c(OC)cc(OC)cc4c32)cc1 | 73* | 36 | -55 | 100* | 0
